SMILES strings stand for the structures.

What all share (details): in vivo
Data set [1] has as its system Heart. Nature of the data set: Biodistribution in heart of athymic nu/nu mouse bearing human alphavbeta6 expressing DX3purobeta6 cells at 15 to 30 uCi, iv after 1 hr. The data set is classed as ADME, organism-based. The essentials:
(§1)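 Male athymic nu/nu mice carried s.c. xenografts on opposite shoulder flanks: 3 × 10^6 DX3puro or DX3puroβ6 cells in serum-free DMEM, integrin expression checked by flow cytometry beforehand, used 2-5 weeks later. [18F]-peptide (approx. 15-30 μCi) in isotonic solution given i.v. via tail-vein catheter under 3% isoflurane. 1 h conscious uptake, then sacrificed and dissected (n = 3 per tracer). Organs γ-counted, decay-corrected, reported as % ID/g.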

Data set [2] has as its system Lung. Nature of the data set: Biodistribution in lung of athymic nu/nu mouse bearing human alphavbeta6 expressing DX3purobeta6 cells at 15 to 30 uCi, iv after 1 hr. It is filed as ADME, organism-based. The essentials: as §1
Data set [3] relates to Spleen. Nature of the data set: Biodistribution in spleen of athymic nu/nu mouse bearing human alphavbeta6 expressing DX3purobeta6 cells at 15 to 30 uCi, iv after 1 hr. It is filed as ADME, organism-based. The essentials:
as §1

Data set [4] has as its system Brain. Nature of the data set: Biodistribution in brain of athymic nu/nu mouse bearing human alphavbeta6 expressing DX3purobeta6 cells at 15 to 30 uCi, iv after 1 hr. It is filed as ADME, organism-based. The essentials: as §1
For data set [5], the system named is Muscle tissue. Nature of the data set: Biodistribution in muscle of athymic nu/nu mouse bearing human alphavbeta6 expressing DX3purobeta6 cells at 15 to 30 uCi, iv after 1 hr. It is filed as ADME, organism-based. In short, it runs like this: as §1
Data set [6] relates to Bone. Nature of the data set: Biodistribution in bone of athymic nu/nu mouse bearing human alphavbeta6 expressing DX3purobeta6 cells at 15 to 30 uCi, iv after 1 hr. It is filed as ADME, organism-based, Bone element. The essentials: as §1
Data set [7] concerns Kidney. Nature of the data set: Biodistribution in kidney of athymic nu/nu mouse bearing human alphavbeta6 expressing DX3purobeta6 cells at 15 to 30 uCi, iv after 1 hr. The data set is classed as ADME, organism-based. The essentials:
as §1

Data set [8] can be described thus: Biodistribution in urine of athymic nu/nu mouse bearing human alphavbeta6 expressing DX3purobeta6 cells at 15 to 30 uCi, iv after 1 hr. It is filed as ADME, organism-based. The essentials: as §1
Data set [9] deals with Urinary bladder. Nature of the data set: Biodistribution in bladder of athymic nu/nu mouse bearing human alphavbeta6 expressing DX3purobeta6 cells at 15 to 30 uCi, iv after 1 hr. The data set is classed as ADME, organism-based. In short, it runs like this:
as §1

In data set [10] the test system is Liver. Nature of the data set: Biodistribution in liver of athymic nu/nu mouse bearing human alphavbeta6 expressing DX3purobeta6 cells at 15 to 30 uCi, iv after 1 hr. The data set is classed as ADME, organism-based. The essentials: as §1
Data set [11] in a line: Biodistribution in gall bladder of athymic nu/nu mouse bearing human alphavbeta6 expressing DX3purobeta6 cells at 15 to 30 uCi, iv after 1 hr. It is filed as ADME, organism-based. The essentials: as §1
The subject of data set [12] is Blood. Nature of the data set: Biodistribution in blood of athymic nu/nu mouse bearing human alphavbeta6 expressing DX3purobeta6 cells at 15 to 30 uCi, iv after 1 hr. The data set is classed as ADME, organism-based. In short, it runs like this:
as §1

Data set [13] has as its system Pancreas. Nature of the data set: Biodistribution in pancreas of athymic nu/nu mouse bearing human alphavbeta6 expressing DX3purobeta6 cells at 15 to 30 uCi, iv after 1 hr. It is filed as ADME, organism-based. The essentials:
as §1

Data set [14] concerns Stomach. Nature of the data set: Biodistribution in stomach of athymic nu/nu mouse bearing human alphavbeta6 expressing DX3purobeta6 cells at 15 to 30 uCi, iv after 1 hr. It is filed as ADME, organism-based. The essentials: as §1
A short description of data set [15]: Biodistribution in human alphavbeta6 expressing DX3purobeta6 cells bearing athymic nu/nu mouse at 15 to 30 uCi, iv after 1 hr. The data set is classed as ADME, organism-based. In short, it runs like this:
as §1

Data set [16] is described as follows: Biodistribution in human alphavbeta6 deficient DX3puro cells bearing athymic nu/nu mouse at 15 to 30 uCi, iv after 1 hr. The data set is classed as ADME, organism-based. In short, it runs like this: as §1
A short description of data set [17]: Biodistribution ratio of human alphavbeta6 expressing DX3purobeta6 cells to human alphavbeta6 deficient DX3puro cells bearing athymic nu/nu mouse at 15 to 30 uCi, iv after 1 hr. The data set is classed as ADME, organism-based. In short, it runs like this: (§2)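 Tumour ratios were taken from 1 h biodistribution in male nu/nu mice bearing DX3puro and DX3puroβ6 s.c. shoulder xenografts (3 × 10^6 cells). Dosing was approx. 15-30 μCi [18F]-peptide i.v. by tail-vein catheter under isoflurane, with conscious uptake. Tissues were γ-counted as decay-corrected % ID/g (n = 3 per tracer), and the ratio was formed from these values.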

Data set [18] can be described thus: Biodistribution ratio of human alphavbeta6 expressing DX3purobeta6 cells bearing athymic nu/nu mouse to blood of athymic nu/nu mouse bearing human alphavbeta6 expressing DX3purobeta6 cells at 15 to 30 uCi, iv after 1 hr. It is filed as ADME, organism-based. In short, it runs like this:
as §2

For `CC(C)C[C@H](NC(=O)[C@H](CC(=O)O)NC(=O)CNC(=O)[C@H](CCCNC(=N)N)NC(=O)[C@H](CC(C)C)NC(=O)[C@H](CC(N)=O)NC(=O)[C@@H]1CCCN1C(=O)[C@@H](NC(=O)[C@H](C)NC(=O)[C@H](CC(N)=O)NC(=O)CCn1cc(CCC[18F])nn1)C(C)C)C(=O)N[C@@H](CCC(N)=O)C(=O)N[C@H](C(=O)N[C@@H](CC(C)C)C(=O)N[C@@H](C)C(=O)N[C@@H](CCC(N)=O)C(=O)N[C@@H](CCCCN)C(=O)N[C@H](C(=O)N[C@@H](C)C(=O)N[C@@H](CCCNC(=N)N)C(=O)N[C@H](C(N)=O)[C@@H](C)O)C(C)C)C(C)C`, the Drug uptake in [1] is given as 0.47 % ID/g; in data set [2], 1.83 % ID/g; in data set [3], 0.13 % ID/g; in data set [4] it was 0.05 % ID/g; in data set [5], 1.01 % ID/g; in data set [6], 0.39 % ID/g. The Drug uptake in [7] was 9.5 % ID/g; in data set [8], 501 % ID/g; in data set [9] it was 6.24 % ID/g; in data set [10] it was 1.12 % ID/g; in [11], 4.72 % ID/g; in data set [12] it was 0.43 % ID/g. Further, the Drug uptake in data set [13] was 0.3 % ID/g; in data set [14], 0.97 % ID/g; in data set [15], 1.01 % ID/g; in [16], 0.31 % ID/g. The Ratio amounted to 3.3 in data set [17] and 2.3 in data set [18].
Take `CC(C)C[C@H](NC(=O)[C@H](CC(=O)O)NC(=O)CNC(=O)[C@H](CCCNC(=N)N)NC(=O)[C@H](CC(C)C)NC(=O)[C@H](CC(N)=O)NC(=O)[C@@H]1CCCN1C(=O)[C@@H](NC(=O)[C@H](C)NC(=O)[C@H](CC(N)=O)NC(=O)C(C)[18F])C(C)C)C(=O)N[C@@H](CCC(N)=O)C(=O)N[C@H](C(=O)N[C@@H](CC(C)C)C(=O)N[C@@H](C)C(=O)N[C@@H](CCC(N)=O)C(=O)N[C@@H](CCCCN)C(=O)N[C@H](C(=O)N[C@@H](C)C(=O)N[C@@H](CCCNC(=N)N)C(=O)N[C@H](C(N)=O)[C@@H](C)O)C(C)C)C(C)C` (stereo partly drawn): the Drug uptake worked out at 0.62 % ID/g in [1]; 2.06 % ID/g in [2]; 0.32 % ID/g in data set [3]; 0.28 % ID/g in data set [4]; 0.82 % ID/g in data set [5]; 0.38 % ID/g in data set [6]. Also, the Drug uptake in data set [7] was determined as 4.87 % ID/g; in data set [8], 311 % ID/g; in [9] it was 5.3 % ID/g; in data set [10], 0.51 % ID/g; in [11], 2.13 % ID/g; in [12], 0.64 % ID/g. Besides, the Drug uptake is given as 0.39 % ID/g in data set [13], 3.61 % ID/g in data set [14], 1.18 % ID/g in [15] and 0.61 % ID/g in [16]. Moreover, the Ratio in data set [17] was found to be 1.9; in data set [18] it was 1.8.
With `CC(C)C[C@H](NC(=O)[C@H](CC(=O)O)NC(=O)CNC(=O)[C@H](CCCNC(=N)N)NC(=O)[C@H](CC(C)C)NC(=O)[C@H](CC(N)=O)NC(=O)[C@@H]1CCCN1C(=O)[C@@H](NC(=O)[C@H](C)NC(=O)[C@H](CC(N)=O)NC(=O)c1ccc([18F])cc1)C(C)C)C(=O)N[C@@H](CCC(N)=O)C(=O)N[C@H](C(=O)N[C@@H](CC(C)C)C(=O)N[C@@H](C)C(=O)N[C@@H](CCC(N)=O)C(=O)N[C@@H](CCCCN)C(=O)N[C@H](C(=O)N[C@@H](C)C(=O)N[C@@H](CCCNC(=N)N)C(=O)N[C@H](C(N)=O)[C@@H](C)O)C(C)C)C(C)C` [[18F]-FBA-A20FMDV2], the Drug uptake in data set [1] was 0.31 % ID/g; in [2] it was 1.39 % ID/g; in [3], 0.07 % ID/g; in data set [4], 0.02 % ID/g; in [5], 0.56 % ID/g; in data set [6], 0.29 % ID/g. The Drug uptake in data set [7] is on record as 3.56 % ID/g; in [9], 8.25 % ID/g; in data set [10], 0.63 % ID/g; in [11] it was 15.05 % ID/g; in data set [12] it was 0.27 % ID/g; in [13] it was 0.23 % ID/g. The Drug uptake in data set [14] was 1.33 % ID/g; in data set [15], 0.66 % ID/g; in data set [16], 0.21 % ID/g. The Ratio in data set [17] is recorded as 3.1; in data set [18] it was 2.5.

The values are drawn from ChEMBL document CHEMBL1140108, “In vivo positron emission tomography (PET) imaging with an alphavbeta6 specific peptide radiolabeled using 18F-"click" chemistry: evaluation and comparison with the corresponding 4-[18F]fluorobenzoyl- and 2-[18F]fluoropropionyl-peptides” (J Med Chem, 2008).
